Laboratory results taken from publication PMC10091778 (Drug Development Research, 2022).

Key:
[1] = system: 4T1 murine triple negative breast cancer cells; assay: Resazurin cell viability assay on 4T1 cells; assay type: cell-based; details: Mus musculus, 4T1, 72 h, read-out: IC50 4T1
Method in brief: (§1)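 Cells were seeded in 96-well plates (4T1 10,000, A549 10,000, HL-60 20,000 per well), with adherent lines settling overnight. Test compound came from a 10 mM DMSO stock, serially diluted in medium to 1.56–50 µM (some 39 nM–12.5 µM), for 72 h; three biological replicates. Resazurin (0.15 mg/ml stock, 20 µl per 100 µl) ran 2 h at 37 °C, read at 530/580 nm. Viability was set against untreated and blank wells; IC50 from curves.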

[2] = system: HL‐60 human acute promyelocytic leukemia cells; assay: Resazurin cell viability assay on HL-60 cells; assay type: cell-based; details: HL-60, 72 h, read-out: IC50 HL‐60
Method in brief: as §1

[3] = system: 4T1, A549, and HL‐60 cells; assay type: cell-based; details: resazurin assay, 72 h, up to 50 µM, three cancer cell lines
Method in brief: as §1

HL‐60 cells [4] = assay: Annexin V / propidium iodide flow cytometry; assay type: cell-based, human; details: 6 µM, 24 h; for Early apoptotic cells (AnnV+/PI−) / Late apoptotic cells (AnnV+/PI+) / Living cells (AnnV−/PI−) / Necrotic cells (AnnV−/PI+): mean ± SD; for Early apoptotic cells (AnnV+/PI−): untreated 1.9 ± 0.5%; for Late apoptotic cells (AnnV+/PI+): untreated 9.5 ± 2.7%; for Living cells (AnnV−/PI−): untreated 85 ± 3.9%; for Necrotic cells (AnnV−/PI+): untreated 3.6 ± 1.6%
Method in brief: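 HL-60 cells (100,000) were treated for 24 h at 1, 3 or 6 µM, then resuspended in Annexin V binding buffer (0.01 M HEPES, 0.14 M NaCl, 2.5 mM CaCl2). Annexin V-Alexa 488 was added for 15 min in the dark at room temperature, then PI (10 µg/ml). Quadrant percentages were taken by flow cytometry; three biological replicates, mean ± SD; two-tailed t test against untreated.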

HL‐60 cells [5] = assay: Sub-G1 DNA fragmentation analysis by flow cytometry; assay type: cell-based, human; details: 6 µM, 72 h; mean ± SD; untreated 11.7 ± 1.2%
HL‐60 cells [6] = assay: Cell cycle analysis by flow cytometry; assay type: cell-based, human; details: 72 h; for Cells in G2/M phase: untreated 17.3 ± 1.7%
HL‐60 cells [7] = assay: Mitochondrial membrane depolarization by JC-1 staining; assay type: cell-based, human; details: 16 h, untreated 7.6 ± 0.6%; for Cells with green JC‐1 accumulation (depolarized MMP): 3 µM; for Cells with green JC‐1 monomers (depolarized MMP): 6 µM
[8] = system: colorectal cancer cell line HCT‐116; details: read-out: IC50 HCT‐116; antiproliferative; ref Han et al., 2022; cited from earlier work

Compound | IC50 [1] | IC50 [2] | Cytotoxic / antiproliferative activity in words [3] | other results
CCOC(=O)c1[nH]c(N)nc1-c1cccc(NC(=O)c2cc3ccccc3[nH]2)c1 [Compound 16, Ethyl 4‐(3‐(1H‐indole‐2‐carboxamido)phenyl)−2‐amino‐1H‐imidazole‐5‐carboxylate] | 19.3 µM | 14.4 µM |  | 
CCOC(=O)c1[nH]c(N)nc1-c1cccc(NC(=O)c2ccc3cccc(O)c3n2)c1 [Compound 17, Ethyl 2‐amino‐4‐(3‐(8‐hydroxyquinoline‐2‐carboxamido)phenyl)−1H‐imidazole‐5‐carboxylate] | 17.1 µM | 5.81 µM | low antiproliferative activity | 
Nc1nc(-c2cccc(NC(=O)c3ccc4cccc(O)c4n3)c2)c(C(=O)c2ccccc2)[nH]1 [Compound 18, N‐(3‐(2‐amino‐5‐benzoyl‐1H‐imidazol‐4‐yl)phenyl)−8‐hydroxyquinoline‐2‐carboxamide] | 13.9 µM | 8.95 µM | low antiproliferative activity | 
Nc1nc(-c2cccc(NC(=O)c3ccc4ccccc4n3)c2)c(C(=O)c2ccccc2)[nH]1 [Compound 19, N‐(3‐(2‐amino‐5‐benzoyl‐1H‐imidazol‐4‐yl)phenyl)quinoline‐2‐carboxamide] |  |  | completely inactive | 
Nc1nc(-c2cccc(NC(=O)c3ccccn3)c2)c(C(=O)c2ccccc2)[nH]1 [Compound 20, N‐(3‐(2‐amino‐5‐benzoyl‐1H‐imidazol‐4‐yl)phenyl)picolinamide] | 30.7 µM | 24.8 µM |  | 
Nc1nc(-c2cccc(NC(=O)c3cc(Br)c[nH]3)c2)c(C(=O)c2ccccc2)[nH]1 [Compound 21, N‐(3‐(2‐amino‐5‐benzoyl‐1H‐imidazol‐4‐yl)phenyl)‐4‐bromo‐1H‐pyrrole‐2‐carboxamide] |  |  | completely inactive | 
Nc1nc(-c2cccc(NC(=O)c3ccc[nH]3)c2)c(C(=O)c2ccccc2)[nH]1 [Compound 22, N‐(3‐(2‐amino‐5‐benzoyl‐1H‐imidazol‐4‐yl)phenyl)‐1H‐pyrrole‐2‐carboxamide] |  | 6.9 µM | low antiproliferative activity | 
Nc1nc(-c2cccc(NC(=O)c3cc4cc(F)ccc4[nH]3)c2)c(C(=O)c2ccccc2)[nH]1 [Compound 23, N‐(3‐(2‐amino‐5‐benzoyl‐1H‐imidazol‐4‐yl)phenyl)‐5‐fluoro‐1H‐indole‐2‐carboxamide] | 9.05 µM | 5.21 µM | hampered the viability of all three tested cell lines | Early apoptotic cells (AnnV+/PI−) (HL‐60 cells [4]): 3.2 ± 0.7%; Late apoptotic cells (AnnV+/PI+) (HL‐60 cells [4]): 15.5 ± 3.9%; Living cells (AnnV−/PI−) (HL‐60 cells [4]): 76.8 ± 3.5%; DNA fragmentation (sub‐G1 population) of HL‐60 cells (HL‐60 cells [5]): 22.9 ± 1.2%; Cells in G2/M phase (HL‐60 cells [6]; 3 µM): 22.4 ± 1.6%; Cells in G2/M phase (HL‐60 cells [6]; 6 µM): 39.2 ± 3.1%; Effect on cell cycle distribution, in words (HL‐60 cells [6]): significantly disturbed cell cycle distribution; Cells with green JC‐1 accumulation (depolarized MMP) (HL‐60 cells [7]): 9.1 ± 0.2%; Cells with green JC‐1 monomers (depolarized MMP) (HL‐60 cells [7]): 13.4 ± 0.8%
CCOC(=O)c1[nH]c(N)nc1-c1cccc(NC(=O)c2cc3cc(OC)ccc3[nH]2)c1 [Compound 24, Ethyl 2‐amino‐4‐(3‐(5‐methoxy‐1H‐indole‐2‐carboxamido)phenyl)‐1H‐imidazole‐5‐carboxylate] | 12.6 µM | 7.57 µM | low antiproliferative activity | 
Nc1nc(-c2cccc(NC(=O)c3cc4ccccc4[nH]3)c2)c(C(=O)c2ccccc2)[nH]1 [Compound 25, N‐(3‐(2‐amino‐5‐benzoyl‐1H‐imidazol‐4‐yl)phenyl)‐1H‐indole‐2‐carboxamide] |  | 6.34 µM | low antiproliferative activity | 
COc1ccc2[nH]c(C(=O)Nc3cccc(-c4nc(N)[nH]c4C(C)=O)c3)cc2c1 [Compound 26, N‐(3‐(5‐acetyl‐2‐amino‐1H‐imidazol‐4‐yl)phenyl)‐5‐methoxy‐1H‐indole‐2‐carboxamide] | 35 µM | 24.8 µM |  | 
COc1ccc2[nH]c(C(=O)Nc3cccc(-c4nc(N)[nH]c4C(=O)c4ccccc4)c3)cc2c1 [Compound 27, N‐(3‐(2‐amino‐5‐benzoyl‐1H‐imidazol‐4‐yl)phenyl)‐5‐methoxy‐1H‐indole‐2‐carboxamide] | 11.7 µM | 3.12 µM | hampered the viability of all three tested cell lines | Early apoptotic cells (AnnV+/PI−) (HL‐60 cells [4]): 16.1 ± 0.6%; Necrotic cells (AnnV−/PI+) (HL‐60 cells [4]): 2.5 ± 0.3%; Late apoptotic cells (AnnV+/PI+) (HL‐60 cells [4]): 50.7 ± 0.9%; Living cells (AnnV−/PI−) (HL‐60 cells [4]): 30.5 ± 0.7%; DNA fragmentation (sub‐G1 population) of HL‐60 cells (HL‐60 cells [5]): 53.8 ± 7.3%; Cells with green JC‐1 accumulation (depolarized MMP) (HL‐60 cells [7]): 13.3 ± 1.1%; Cells with green JC‐1 monomers (depolarized MMP) (HL‐60 cells [7]): 42.4 ± 0.8%
Nc1nc(-c2cccc(NC(=O)c3cc4cc(Br)ccc4[nH]3)c2)c(C(=O)c2ccccc2)[nH]1 [Compound 28, N‐(3‐(2‐amino‐5‐benzoyl‐1H‐imidazol‐4‐yl)phenyl)‐5‐bromo‐1H‐indole‐2‐carboxamide] | 13 µM | 2.91 µM | hampered the viability of all three tested cell lines | Early apoptotic cells (AnnV+/PI−) (HL‐60 cells [4]): 23.4 ± 1%; Necrotic cells (AnnV−/PI+) (HL‐60 cells [4]): 2.1 ± 0.4%; Late apoptotic cells (AnnV+/PI+) (HL‐60 cells [4]): 43.4 ± 1.2%; Living cells (AnnV−/PI−) (HL‐60 cells [4]): 31.1 ± 0.8%; DNA fragmentation (sub‐G1 population) of HL‐60 cells (HL‐60 cells [5]): 56.5 ± 2.8%; Cells in G2/M phase (HL‐60 cells [6]; 3 µM): 21.0 ± 0.5%; Effect on cell cycle distribution, in words (HL‐60 cells [6]): significantly disturbed cell cycle distribution; Cells with green JC‐1 accumulation (depolarized MMP) (HL‐60 cells [7]): 10.4 ± 0.2%; Cells with green JC‐1 monomers (depolarized MMP) (HL‐60 cells [7]): 50.3 ± 0.7%
CC(=O)c1[nH]c(N)nc1-c1cccc(NC(=O)c2cc3cc(F)ccc3[nH]2)c1 [Compound 30, N‐(3‐(5‐acetyl‐2‐amino‐1H‐imidazol‐4‐yl)phenyl)‐5‐fluoro‐1H‐indole‐2‐carboxamide] | 25.3 µM | 25 µM |  | 
CCOC(=O)c1[nH]c(N)nc1-c1cccc(NC(=O)c2cc3cc(F)ccc3[nH]2)c1 [Compound 31, Ethyl 2‐amino‐4‐(3‐(5‐fluoro‐1H‐indole‐2‐carboxamido)phenyl)‐1H‐imidazole‐5‐carboxylate] | 14.4 µM | 10 µM |  | 
Nc1nc(-c2cc(NC(=O)c3cc4cc(Br)ccc4[nH]3)ccc2Cl)c(C(=O)c2ccccc2)[nH]1 [Compound 32, N‐(3‐(2‐amino‐5‐benzoyl‐1H‐imidazol‐4‐yl)‐4‐chlorophenyl)‐5‐bromo‐1H‐indole‐2‐carboxamide] | 12.4 µM | 7.82 µM | hampered the viability of all three tested cell lines | Late apoptotic cells (AnnV+/PI+) (HL‐60 cells [4]): 11.7 ± 2.6%; Living cells (AnnV−/PI−) (HL‐60 cells [4]): 78.9 ± 1.6%; Concentrations at which arrest in G0/G1 phase occurred (HL‐60 cells [6]): 1 to 6 µM; Effect on cell cycle distribution, in words (HL‐60 cells [6]): significantly disturbed cell cycle distribution
Nc1nc(-c2cc(Cl)cc(NC(=O)c3cc4cc(Br)ccc4[nH]3)c2)c(C(=O)c2ccccc2)[nH]1 [Compound 33, N‐(3‐(2‐amino‐5‐benzoyl‐1H‐imidazol‐4‐yl)‐5‐chlorophenyl)‐5‐bromo‐1H‐indole‐2‐carboxamide] | 11.5 µM | 6.44 µM | hampered the viability of all three tested cell lines | Late apoptotic cells (AnnV+/PI+) (HL‐60 cells [4]): 15.6 ± 1.8%; Living cells (AnnV−/PI−) (HL‐60 cells [4]): 79.1 ± 1.9%; Cells in G0/G1 phase (HL‐60 cells [6]; 6 µM, control 64.3 ± 1.9%): 74.1 ± 1.4%; Concentrations at which arrest in G0/G1 phase occurred (HL‐60 cells [6]): 3 to 6 µM; Effect on cell cycle distribution, in words (HL‐60 cells [6]): significantly disturbed cell cycle distribution
Cc1ccc(NC(=O)c2cc3cc(Br)ccc3[nH]2)cc1-c1nc(N)[nH]c1C(=O)c1ccccc1 [Compound 34, N‐(3‐(2‐amino‐5‐benzoyl‐1H‐imidazol‐4‐yl)‐4‐methylphenyl)‐5‐bromo‐1H‐indole‐2‐carboxamide] | 27 µM | 24.3 µM |  | 
Nc1nc(-c2ccc(NC(=O)c3cc4cc(Br)ccc4[nH]3)cc2)c(C(=O)c2ccccc2)[nH]1 [Compound 35, N‐(4‐(2‐amino‐5‐benzoyl‐1H‐imidazol‐4‐yl)phenyl)‐5‐bromo‐1H‐indole‐2‐carboxamide] | 11 µM | 6.77 µM | hampered the viability of all three tested cell lines | AnnexinV translocation, in words (HL‐60 cells [4]): did not influenced AnnexinV translocation significantly; Cells in G2/M phase (HL‐60 cells [6]; 1 µM): 20.8 ± 0.4%; Effect on cell cycle distribution, in words (HL‐60 cells [6]): significantly disturbed cell cycle distribution
Hemimycalin C |  |  |  | IC50 [8]: 18.6 µM
Hemimycalin D |  |  |  | IC50 [8]: 17.1 µM
Hemimycalin E |  |  |  | IC50 [8]: 8.6 µM
